In brackets after ≈: the same amount, converted by molar mass. Activity calls are given as the source filed them. The rule behind the calls is not given here.
Key:
Staphylococcus aureus [1] = test: (§1) Antimicrobial activity against […] Staphylococcus aureus ATCC 29213 tissue cage Wistar rat infected model assessed as bacterial load reduction at 50 mg/kg/day, ip treated for 7 days measured 24 hrs after last dose (reference value: 6.8 +/-0.8 logCFU/ml) co-treated with 25 mg/kg rifampin, ip bid; type: functional
[2] = Cmax in Escherichia coli ATCC 35218 infected Wistar rat tissue cage fluid at 50 mg/kg/day, ip measured on day 4; type: ADME, organism-based, Interstitial fluid; parameters: dose 50 mg/kg/day, route intraperitoneal
[3] = AUC in Escherichia coli ATCC 35218 infected Wistar rat tissue cage fluid at 100 mg/kg/day, ip measured on day 4; type: ADME, organism-based; parameters: route intraperitoneal
[4] = AUC in Escherichia coli ATCC 35218 infected Wistar rat serum at 100 mg/kg/day, ip measured on day 4; type: ADME, organism-based; parameters: route intraperitoneal
[5] = AUC in Escherichia coli ATCC 35218 infected Wistar rat tissue cage fluid at 50 mg/kg/day, ip measured on day 4; type: ADME, organism-based; parameters: route intraperitoneal
Staphylococcus aureus [6] = test: as §1, with “100” for “50”, “14” for “7”, “7.2 +/- 0.6” for “6.8 +/-0.8”; type: functional
Staphylococcus aureus [7] = test: Antimicrobial activity against methicillin-resistant Staphylococcus aureus ATCC 29213 tissue cage Wistar rat infected model assessed as bacterial load reduction at 50 mg/kg/day, ip treated for 7 days measured 24 hrs after last dose (reference value: 6.8 +/-0.8 logCFU/ml); type: functional; details: route intraperitoneal
Staphylococcus aureus [8] = test: as §1, with “100” for “50”; type: functional
[9] = AUC in Escherichia coli ATCC 35218 infected Wistar rat serum at 50 mg/kg/day, ip measured on day 4; type: ADME, organism-based; parameters: route intraperitoneal
Staphylococcus aureus [10] = test: Antimicrobial activity against […] Staphylococcus aureus ATCC 29213 at 2 times MIC in presence of rifampin; type: functional, organism-based
In short: (§2)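 24-h killing curves in log phase using subinhibitory and clinically available concentrations, single drug or with rifampin. Bactericidal activity is a ≥3-log10 CFU/ml fall from the initial inoculum at 24 h.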

Staphylococcus aureus [11] = test: as §1, with “coverslip” for “tissue cage”, “100” for “50”, “14” for “7”, “5.4 +/- 1” for “6.8 +/-0.8”; type: functional
[12] = Cmax in Escherichia coli ATCC 35218 infected Wistar rat tissue cage fluid at 100 mg/kg/day, ip measured on day 4; type: ADME, organism-based, Interstitial fluid; parameters: dose 100 mg/kg/day, route intraperitoneal
Staphylococcus aureus [13] = test: Antimicrobial activity against stationary phase culture of […] Staphylococcus aureus ATCC 29213 by macrodilution method; type: functional
In short: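 Macrodilution MIC and MBC. MIC: lowest concentration inhibiting macroscopic growth. MBC: lowest concentration killing 99.9% of the initial inoculum. Log-phase cultures were used, and MBC was also determined in stationary phase. Subcultures were streaked down the plate centre and left to dry before spreading, to avoid carryover.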

Staphylococcus aureus [14] = test: Antimicrobial activity against […] Staphylococcus aureus ATCC 29213 tissue cage Wistar rat infected model assessed as bacterial load reduction at 100 mg/kg/day, ip treated for 7 days measured 24 hrs after last dose (reference value: 6.8 +/-0.8 logCFU/ml); type: functional; details: route intraperitoneal
Staphylococcus aureus [15] = test: Antimicrobial activity against […] Staphylococcus aureus ATCC 29213 coverslip Wistar rat infected model assessed as bacterial load reduction at 100 mg/kg/day, ip treated for 14 days measured 24 hrs after last dose (reference value: 5.4 +/- 1 logCFU/ml); type: functional; details: route intraperitoneal
Staphylococcus aureus [16] = test: Antimicrobial activity against […] Staphylococcus aureus ATCC 29213 tissue cage Wistar rat infected model assessed as bacterial load reduction at 100 mg/kg/day, ip treated for 14 days measured 24 hrs after last dose (reference value: 7.2 +/- 0.6 logCFU/ml); type: functional; details: route intraperitoneal
[17] = AUC in Staphylococcus epidermidis ATCC 27626 infected Wistar rat tissue cage fluid at 25 mg/kg, ip measured on day 4; type: ADME, organism-based; parameters: dose 25 mg/kg, route intraperitoneal
Staphylococcus aureus [18] = test: Antimicrobial activity against […] Staphylococcus aureus ATCC 29213 tissue cage Wistar rat infected model assessed as bacterial load reduction at 25 mg/kg, ip bid treated for 7 days measured 24 hrs after last dose (reference value: 6.8 +/-0.8 logCFU/ml); type: functional; details: route intraperitoneal
[19] = Cmax in Staphylococcus epidermidis ATCC 27626 infected Wistar rat tissue cage fluid at 25 mg/kg, ip measured on day 4; type: ADME, organism-based; parameters: dose 25 mg/kg, route intraperitoneal
[20] = Ratio of Cmax in Wistar rat tissue cage fluid to MIC for Staphylococcus epidermidis ATCC 27626 at 25 mg/kg, ip measured on day 4; type: functional; details: route intraperitoneal
Staphylococcus aureus [21] = test: Bactericidal activity against log phase culture of […] Staphylococcus aureus ATCC 29213 at 8 times MIC; type: functional, organism-based; in short: as §2
[22] = AUC in Staphylococcus epidermidis ATCC 27626 infected Wistar rat serum at 25 mg/kg, ip measured on day 4; type: ADME, organism-based; parameters: dose 25 mg/kg, route intraperitoneal
[23] = Ratio of AUC in Wistar rat tissue cage fluid to MIC for Staphylococcus epidermidis ATCC 27626 at 25 mg/kg, ip measured on day 4; type: functional; details: route intraperitoneal

Structure (SMILES): C[C@H]1COc2c(N3CCN(C)CC3)c(F)cc3c(=O)c(C(=O)O)cn1c23.C[C@H]1COc2c(N3CCN(C)CC3)c(F)cc3c(=O)c(C(=O)O)cn1c23.O [LEVOFLOXACIN]
- log10CFU/ml (Staphylococcus aureus [1]): 6.7
- Cmax [2]: 6000 ng/mL
- AUC [3]: 117 µg·h/mL
- AUC [4]: 106 µg·h/mL
- AUC [5]: 68 µg·h/mL
- log10CFU/ml (Staphylococcus aureus [6]): 3.37
- log10CFU/ml (Staphylococcus aureus [7]): 6.4
- log10CFU/ml (Staphylococcus aureus [8]): 6.74
- AUC [9]: 77 µg·h/mL
- inhibition (Staphylococcus aureus [10]): inactive
- log10CFU/ml (Staphylococcus aureus [11]): 3.36
- Cmax [12]: 12000 ng/mL
- MBC (Staphylococcus aureus [13]): > 8 µg/mL
- log10CFU/ml (Staphylococcus aureus [14]): 6.74
- log10CFU/ml (Staphylococcus aureus [15]): 2.24
- log10CFU/ml (Staphylococcus aureus [16]): 2.9

Structure (SMILES): CO[C@H]1/C=C/O[C@@]2(C)Oc3c(C)c(O)c4c(O)c(c(/C=N/N5CCN(C)CC5)c(O)c4c3C2=O)NC(=O)/C(C)=C\C=C\[C@H](C)[C@H](O)[C@@H](C)[C@@H](O)[C@@H](C)[C@H](OC(C)=O)[C@@H]1C [RIFAMPIN]
- AUC [17]: 304 µg·h/mL
- log10CFU/ml (Staphylococcus aureus [18]): 6.9
- Cmax [19]: 6600 ng/mL
- Ratio [20]: 440
- Activity (Staphylococcus aureus [21]): Active
- AUC [22]: 277 µg·h/mL
- Ratio [23]: 20260
- MBC (Staphylococcus aureus [13]): 4 µg/mL (≈ 4.86 µM)

— ChEMBL document CHEMBL1687713 (Antimicrob Agents Chemother, 2008)
